Measured values reported in ChEMBL document CHEMBL1255226 (J Med Chem, 2010).
Each block holds one molecule with its values, some of them ahead of it. Activity calls are given as the source filed them. No cut-off for these calls is given here.

Assays:
[1] = target: Serine/threonine-protein kinase mTOR (Mus musculus, UniProt Q9JLN9); assay: Inhibition of mTOR in p53-deficient MEF assessed as phosphorylation of S6K1 at Thr389 by immunoblotting
[2] = target: Phosphatidylinositol 4,5-bisphosphate 3-kinase catalytic subunit alpha isoform (Homo sapiens, UniProt P42336, S473D); assay: Inhibition of PI3Kalpha in human PC3 cells expressing Akt1 S473D mutant assessed as phosphorylation of Akt Thr308 by immunoblotting; format: cell-based, PC-3
Phosphatidylinositol 4,5-bisphosphate 3-kinase catalytic subunit alpha isoform, sequence (P42336 whole entry, looked up, stated change not applied, canonical isoform): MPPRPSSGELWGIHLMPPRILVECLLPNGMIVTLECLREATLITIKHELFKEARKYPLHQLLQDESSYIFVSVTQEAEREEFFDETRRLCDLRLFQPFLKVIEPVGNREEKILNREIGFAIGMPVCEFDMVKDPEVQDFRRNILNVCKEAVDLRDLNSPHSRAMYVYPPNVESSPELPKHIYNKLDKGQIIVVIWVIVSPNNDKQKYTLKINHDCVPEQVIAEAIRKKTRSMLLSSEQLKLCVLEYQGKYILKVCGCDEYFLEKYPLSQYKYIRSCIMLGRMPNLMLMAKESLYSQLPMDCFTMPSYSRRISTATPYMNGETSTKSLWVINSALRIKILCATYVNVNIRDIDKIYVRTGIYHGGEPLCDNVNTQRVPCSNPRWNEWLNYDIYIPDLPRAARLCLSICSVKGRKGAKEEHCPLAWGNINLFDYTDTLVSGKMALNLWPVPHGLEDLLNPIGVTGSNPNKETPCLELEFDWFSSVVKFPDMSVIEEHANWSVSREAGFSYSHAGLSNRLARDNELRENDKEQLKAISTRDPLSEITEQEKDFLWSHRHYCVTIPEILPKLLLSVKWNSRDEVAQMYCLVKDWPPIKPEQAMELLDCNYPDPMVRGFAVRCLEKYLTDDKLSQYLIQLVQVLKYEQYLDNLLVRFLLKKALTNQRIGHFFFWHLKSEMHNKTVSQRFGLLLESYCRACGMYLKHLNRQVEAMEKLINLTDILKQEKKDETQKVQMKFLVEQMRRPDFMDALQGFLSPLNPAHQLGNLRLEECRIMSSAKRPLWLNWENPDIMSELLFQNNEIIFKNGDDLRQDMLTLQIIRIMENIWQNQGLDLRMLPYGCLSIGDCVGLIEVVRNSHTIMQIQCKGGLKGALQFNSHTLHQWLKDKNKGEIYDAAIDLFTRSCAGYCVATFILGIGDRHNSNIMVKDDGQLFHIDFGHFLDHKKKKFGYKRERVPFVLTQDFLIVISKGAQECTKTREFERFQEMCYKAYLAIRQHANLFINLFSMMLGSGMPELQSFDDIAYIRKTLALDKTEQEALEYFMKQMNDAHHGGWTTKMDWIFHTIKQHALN

[3] = Volume of distribution at steady state in C57BL/6 mouse at 1 mg/kg, iv; format: ADME, organism-based; set-up: dose 1 mg/kg, route intravenous; conditions: in vivo, read-out: Vdss
[4] = AUC in C57BL/6 mouse at 10 mg/kg, po; format: ADME, organism-based; set-up: dose 10 mg/kg, route oral; conditions: plasma
Mus musculus [5] = assay: In vivo inhibition of mTOR complex 2 in C57BL/6 mouse assessed as reduction of Akt1 phosphorylation at S473 at 20 mg/kg, ip after 2 to 3 hrs by Western blotting
Mus musculus [6] = assay: In vivo inhibition of mTOR complex 1 in C57BL/6 mouse lung assessed as reduction of S6 phosphorylation at S235/236 at 20 mg/kg, ip after up to 6 hrs by Western blotting; format: functional, organism-based; set-up: dose 20 mg/kg
Summary of the method: (§1)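 They received a single IP dose of 20 mg/kg (NMP stock diluted 1:4 with 50% PEG400) for 2, 6 or 10 h; vehicle controls were dosed for 10 h. Mice were re-fed 1 h before sacrifice. Liver and lung were sonicated in HEPES pH 7.4 lysis buffer with phosphatase and protease inhibitors. Lysates were Bradford-normalized and immunoblotted for Akt S473 and S6 S235/236.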

[7] = Cmax in C57BL/6 mouse at 1 mg/kg, iv; format: ADME, organism-based; set-up: dose 1 mg/kg, route intravenous; conditions: in vivo
[8] = AUC in Swiss albino mouse at 10 mg, ip; format: ADME, organism-based; conditions: plasma
Mus musculus [9] = assay: In vivo inhibition of mTOR complex 1 in C57BL/6 mouse liver assessed as reduction of S6 phosphorylation at S235/236 at 20 mg/kg, ip after up to 10 hrs by Western blotting; format: functional, organism-based; set-up: dose 20 mg/kg; summary of the method: as §1
[10] = Mean retention time in C57BL/6 mouse at 10 mg/kg, po; format: ADME, organism-based; set-up: dose 10 mg/kg, route oral; conditions: in vivo
[11] = Cmax in C57BL/6 mouse at 10 mg/kg, po; format: ADME, organism-based; set-up: dose 10 mg/kg, route oral; conditions: in vivo
[12] = target: Phosphatidylinositol 4-kinase alpha (Homo sapiens, UniProt P42356); assay: Inhibition of PI4Kalpha
Phosphatidylinositol 4-kinase alpha, sequence (P42356 whole entry): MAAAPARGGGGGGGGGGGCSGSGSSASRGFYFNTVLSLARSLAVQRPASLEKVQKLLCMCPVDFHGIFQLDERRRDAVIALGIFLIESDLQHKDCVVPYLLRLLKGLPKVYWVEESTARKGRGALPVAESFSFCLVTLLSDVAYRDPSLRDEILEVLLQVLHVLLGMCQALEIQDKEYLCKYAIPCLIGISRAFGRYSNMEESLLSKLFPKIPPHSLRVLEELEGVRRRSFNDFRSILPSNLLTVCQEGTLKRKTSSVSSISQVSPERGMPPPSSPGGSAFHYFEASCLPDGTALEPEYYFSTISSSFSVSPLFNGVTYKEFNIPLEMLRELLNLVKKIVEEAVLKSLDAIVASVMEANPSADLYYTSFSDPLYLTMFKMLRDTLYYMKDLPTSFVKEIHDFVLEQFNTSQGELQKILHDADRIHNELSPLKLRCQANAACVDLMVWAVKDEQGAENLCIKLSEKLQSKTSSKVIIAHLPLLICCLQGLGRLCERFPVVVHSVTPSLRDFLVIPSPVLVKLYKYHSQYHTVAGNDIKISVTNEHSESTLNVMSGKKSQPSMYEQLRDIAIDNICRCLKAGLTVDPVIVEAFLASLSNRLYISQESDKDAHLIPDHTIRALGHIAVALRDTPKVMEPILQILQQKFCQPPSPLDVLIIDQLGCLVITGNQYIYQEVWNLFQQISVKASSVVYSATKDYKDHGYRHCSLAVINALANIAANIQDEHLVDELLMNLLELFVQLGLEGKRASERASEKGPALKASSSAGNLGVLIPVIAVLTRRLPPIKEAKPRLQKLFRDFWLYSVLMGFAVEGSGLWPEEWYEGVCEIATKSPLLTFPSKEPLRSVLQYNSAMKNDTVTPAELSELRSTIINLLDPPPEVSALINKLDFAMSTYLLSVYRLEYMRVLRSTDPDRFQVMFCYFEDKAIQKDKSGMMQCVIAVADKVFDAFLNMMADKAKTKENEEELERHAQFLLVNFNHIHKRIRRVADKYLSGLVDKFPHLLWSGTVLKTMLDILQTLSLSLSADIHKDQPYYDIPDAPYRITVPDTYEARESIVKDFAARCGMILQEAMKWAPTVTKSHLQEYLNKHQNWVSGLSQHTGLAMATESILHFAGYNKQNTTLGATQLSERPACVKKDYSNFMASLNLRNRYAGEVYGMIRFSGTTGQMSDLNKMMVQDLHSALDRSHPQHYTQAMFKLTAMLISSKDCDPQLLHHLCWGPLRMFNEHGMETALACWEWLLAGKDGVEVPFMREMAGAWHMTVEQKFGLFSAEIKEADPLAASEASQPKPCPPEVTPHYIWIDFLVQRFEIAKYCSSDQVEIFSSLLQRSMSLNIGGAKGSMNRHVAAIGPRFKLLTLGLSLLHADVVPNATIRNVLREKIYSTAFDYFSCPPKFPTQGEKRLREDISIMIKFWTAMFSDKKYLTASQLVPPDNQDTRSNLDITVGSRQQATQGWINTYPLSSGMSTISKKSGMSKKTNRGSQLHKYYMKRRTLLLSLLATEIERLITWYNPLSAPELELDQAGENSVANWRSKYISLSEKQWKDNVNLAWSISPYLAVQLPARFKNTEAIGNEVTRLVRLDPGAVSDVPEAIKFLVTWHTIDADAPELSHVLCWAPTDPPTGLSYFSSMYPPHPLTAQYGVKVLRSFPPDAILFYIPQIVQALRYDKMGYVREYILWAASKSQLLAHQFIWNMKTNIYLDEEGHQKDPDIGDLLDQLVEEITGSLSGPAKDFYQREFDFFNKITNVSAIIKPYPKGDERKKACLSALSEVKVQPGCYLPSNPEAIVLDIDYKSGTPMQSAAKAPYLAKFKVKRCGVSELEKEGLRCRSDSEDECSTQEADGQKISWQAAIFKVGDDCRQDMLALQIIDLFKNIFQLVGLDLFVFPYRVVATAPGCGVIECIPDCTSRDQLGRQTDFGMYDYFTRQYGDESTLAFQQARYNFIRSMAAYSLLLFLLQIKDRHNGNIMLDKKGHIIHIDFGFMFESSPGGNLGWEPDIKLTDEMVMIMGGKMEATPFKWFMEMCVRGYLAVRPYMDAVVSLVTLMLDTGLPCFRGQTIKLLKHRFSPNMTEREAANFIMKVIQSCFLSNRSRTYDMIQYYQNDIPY
Summary of the method: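 Biochemical LanthaScreen enzymatic lipid kinase assay run as an outsourced profiling service. Inhibitor at 10 concentrations, three-fold serial dilutions starting from 1 μM. ATP at the apparent ATP Km for the assay. IC50 derived from the dose-response.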

[13] = Tmax in Swiss albino mouse at 10 mg, ip; format: ADME, organism-based; conditions: in vivo
[14] = Tmax in C57BL/6 mouse at 10 mg/kg, po; format: ADME, organism-based; set-up: dose 10 mg/kg, route oral; conditions: in vivo
[15] = Mean retention time in C57BL/6 mouse at 1 mg/kg, iv; format: ADME, organism-based; set-up: dose 1 mg/kg, route intravenous; conditions: in vivo
[16] = Cmax in Swiss albino mouse at 10 mg, ip; format: ADME, organism-based; set-up: dose 10 mg, route intraperitoneal; conditions: in vivo
[17] = AUC in C57BL/6 mouse at 1 mg/kg, iv; format: ADME, organism-based; set-up: dose 1 mg/kg, route intravenous; conditions: plasma
[18] = target: Serine/threonine-protein kinase mTOR (Homo sapiens, UniProt P42345)

IC50 [1]: > 0.3 µM
SMILES: CCC(=O)N1CCN(c2ccc(-n3c(=O)cc(C)c4cnc5ccc(-c6cnc7ccccc7c6)cc5c43)cc2C(F)(F)F)CC1

IC50 [1]: > 0.3 µM
IC50 [2]: > 0.3 µM
SMILES: O=C(O)N1CCN(c2ccc(Nc3ccnc4ccc(-c5cnc6ccccc6c5)cc34)cc2C(F)(F)F)CC1

IC50 [1]: > 0.3 µM
SMILES: CCC(=O)N1CCN(c2ccc(N3C(=O)NCc4cnc5ccc(-c6cnc7ccccc7c6)cc5c43)cc2C(F)(F)F)CC1

IC50 [1]: 0.005 µM
SMILES: O=C(CN1CCOCC1)N1CCC(c2ccc(-n3c(=O)ccc4cnc5ccc(-c6cnc7ccccc7c6)cc5c43)cc2C(F)(F)F)CC1

IC50 [1]: 0.1 µM
SMILES: CCC(=O)N1CCN(c2ccc(-n3c(=O)c(C)cc4cnc5ccc(-c6cnc7ccccc7c6)cc5c43)cc2C(F)(F)F)CC1

IC50 [1]: 0.03 µM
SMILES: CCC(=O)N1CC=C(c2ccc(-n3c(=O)ccc4cnc5ccc(-c6cnc7ccccc7c6)cc5c43)cc2C(F)(F)F)CC1

IC50 [1]: 0.3 µM
SMILES: CCC(=O)N1CCN(c2ccc(-n3c(=O)n(C)c(=O)c4cnc5ccc(-c6cnc7ccccc7c6)cc5c43)cc2C(F)(F)F)CC1

SMILES: CCC(=O)N1CCN(c2ccc(-n3c(=O)ccc4cnc5ccc(-c6cnc7ccccc7c6)cc5c43)cc2C(F)(F)F)CC1 [TORIN1]
Vd [3]: 0.59 L/kg
AUC [4]: 396 ng·h/mL
inhibition (Mus musculus [5]): Active
inhibition (Mus musculus [6]): Active
Cmax [7]: 2760 ng/mL
AUC [8]: 5720 ng·h/mL
inhibition (Mus musculus [9]): Active
MRT [10]: 90.6 min
Cmax [11]: 223 ng/mL
IC50 [12]: > 10 µM
Tmax [13]: 4.8 min
Tmax [14]: 15 min
MRT [15]: 25.8 min
Cmax [16]: 5120 ng/mL
AUC [17]: 720 ng·h/mL

IC50 [1]: > 0.3 µM
SMILES: CCC(=O)N1CCN(c2ccc(N3C(=O)OCc4cnc5ccc(-c6cnc7ccccc7c6)cc5c43)cc2C(F)(F)F)CC1

IC50 [1]: > 0.3 µM
IC50 [2]: > 0.3 µM
SMILES: CN(C)CCC(=O)N1CCN(c2ccc(Nc3ccnc4ccc(-c5cnc6ccccc6c5)cc34)cc2C(F)(F)F)CC1

IC50 [1]: 0.003 µM
IC50 [18]: 0.0054 µM
IC50 [2]: > 0.3 µM
SMILES: CC(=O)N1CCN(c2ccc(-n3c(=O)ccc4cnc5ccc(-c6cnc7ccccc7c6)cc5c43)cc2C(F)(F)F)CC1
